Data as given in ChEMBL document CHEMBL3785055, “Arginine-linked neomycin B dimers: synthesis, rRNA binding, and resistance enzyme activity” (Medchemcomm, 2016).
Converted amounts (≈) assume the structure as drawn. The source made the active and inactive calls. The calls are words filed in the database; no cut-off is given here.

Columns and labels:
Bacillus cereus = experiment: Antibacterial activity against Bacillus cereus ATCC 11778 after 16 to 20 hrs by MTT assay; assay type: functional
Summary of the method: (§1)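 Strains grown in LB 24 h at 37 °C, 250 rpm; overnight culture diluted 1:1000, grown 4 h, diluted 1:1000 again and added to microplates. Incubation 16–20 h at 37 °C; growth read visually and with MTT (1 mg/mL).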

[1] = tested on: Staphylococcus epidermidis; experiment: Antibacterial activity against Staphylococcus epidermidis ATCC 12228 after 16 to 20 hrs by MTT assay; assay type: functional; summary of the method: as §1
Staphylococcus aureus [2] = experiment: Antibacterial activity against Staphylococcus aureus ATCC 25923 after 16 to 20 hrs by MTT assay; assay type: functional; summary of the method: as §1
[3] = Displacement of F-NEO from Escherichia coli rRNA A-site by fluorescence assay
[4] = Displacement of F-NEO from human rRNA A-site by fluorescence assay
[5] = Selectivity factor, ratio of IC50 for human rRNA A-site to IC50 for Escherichia coli rRNA A-site
Summary of the method: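 Ratio from F-NEO displacement titrations, 0.002–2.0 μM compound against 0.1 μM F-NEO:A-site complex (485/535 nm). Measured IC50 stands in for the unmeasurable competition constants in Kd(human)/Kd(E. coli) = 5.75 × K(E. coli)/K(human). Buffer 10 mM HEPES, 50 mM NaCl, 0.4 mM EDTA, pH 7.0.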

Escherichia coli = experiment: Activity at Escherichia coli AAC(3)-4 at 100 uM in presence of AcCoA by Ellmans method relative to NEO
Summary of the method: (§2)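 Acetylation followed by Ellman's method at 412 nm, 2 mM DTNB, 100 μM compound, 25 °C, triplicate, rates normalized to NEO. AcCoA 500 μM for Eis, 150 μM for AAC(3)-IV; enzyme 0.5 μM for Eis, 0.125 μM for AAC(3)-IV; 50 mM buffer.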

Staphylococcus aureus [6] = experiment: Activity at Staphylococcus aureus APH(2'')-1a at 100 uM in presence of […] by […] relative to NEO
[7] = tested on: Mycobacterium tuberculosis; experiment: Activity at Mycobacterium tuberculosis AAC(2')-1c at 100 uM in presence of AcCoA by Ellmans method relative to NEO
Summary of the method: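 N-acetylation by AAC(2')-Ic (0.125 μM enzyme) of 100 μM compound with 150 μM AcCoA and 2 mM DTNB in 100 mM buffer, 25 °C. Thiol release followed at 412 nm (ε = 14,150 M⁻¹cm⁻¹). Rates normalized to neomycin B, triplicate.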

Staphylococcus aureus [8] = experiment: Activity at Staphylococcus aureus AAC(6')-1e/APH(2'')-1a in presence of AcCoA by Ellmans method relative to NEO
[9] = Activity at APH(3')-1a (unknown origin) at 100 uM in presence of […] by […] relative to NEO
[10] = Activity at Eis (unknown origin) at 100 uM in presence of AcCoA by Ellmans method relative to NEO; summary of the method: as §2

Row | SMILES | MIC (Bacillus cereus) [µM] | MIC [1] [µM] | MIC (Staphylococcus aureus [2]) [µM] | IC50 [3] [µM] | IC50 [4] [µM] | Ratio IC50 [5] | Activity (Escherichia coli) | Activity (Staphylococcus aureus [6]) | Activity [7] | Activity (Staphylococcus aureus [8]) | Activity [9] | Activity [10]
1 | N=C(N)NCCC[C@@H](NC(=O)CCCNC(=O)c1cc(-c2cn(C[C@@H]3O[C@H](O[C@@H]4[C@@H](O)[C@H](N)C[C@H](N)[C@H]4O[C@@H]4O[C@@H](CN)[C@H](O)[C@@H](O)[C@@H]4N)[C@@H](O)[C@H]3O[C@@H]3O[C@H](CN)[C@H](O)[C@@H](O)[C@@H]3N)nn2)cc(-c2cn(C[C@H]3O[C@@H](O[C@@H]4[C@@H](O)[C@H](N)C[C@H](N)[C@H]4O[C@@H]4O[C@@H](CN)[C@H](O)[C@@H](O)[C@@H]4N)[C@H](O)[C@@H]3O[C@@H]3O[C@H](CN)[C@H](O)[C@@H](O)[C@@H]3N)nn2)c1)C(N)=O (stereo in doubt) | 1.6 (≈ 2.7 µg/mL) | > 50 | > 50 | 56 | 52 | 5.3 | Active | inactive | inactive | inactive | inactive | inactive
2 | N=C(N)NCCC[C@H](NC(=O)CCCCNC(=O)c1cc(-c2cn(C[C@@H]3O[C@H](O[C@H]4[C@H](O)[C@@H](N)C[C@@H](N)[C@@H]4O[C@H]4O[C@H](CN)[C@@H](O)[C@H](O)[C@H]4N)[C@@H](O)[C@H]3O[C@H]3O[C@@H](CN)[C@@H](O)[C@H](O)[C@H]3N)nn2)cc(-c2cn(C[C@H]3O[C@@H](O[C@@H]4[C@@H](O)[C@H](N)C[C@H](N)[C@H]4O[C@@H]4O[C@@H](CN)[C@H](O)[C@@H](O)[C@@H]4N)[C@H](O)[C@@H]3O[C@@H]3O[C@H](CN)[C@H](O)[C@@H](O)[C@@H]3N)nn2)c1)C(N)=O (stereo in doubt) | 3 (≈ 5.11 µg/mL) | > 50 | > 50 | 52 | 70 | 7.4 | Active | inactive | inactive | inactive | inactive | inactive
3 | N=C(N)NCCC[C@H](NC(=O)CCCCCCNC(=O)c1cc(-c2cn(C[C@@H]3O[C@H](O[C@H]4[C@H](O)[C@@H](N)C[C@@H](N)[C@@H]4O[C@H]4O[C@H](CN)[C@@H](O)[C@H](O)[C@H]4N)[C@@H](O)[C@H]3O[C@H]3O[C@@H](CN)[C@@H](O)[C@H](O)[C@H]3N)nn2)cc(-c2cn(C[C@H]3O[C@@H](O[C@@H]4[C@@H](O)[C@H](N)C[C@H](N)[C@H]4O[C@@H]4O[C@@H](CN)[C@H](O)[C@@H](O)[C@@H]4N)[C@H](O)[C@@H]3O[C@@H]3O[C@H](CN)[C@H](O)[C@@H](O)[C@@H]3N)nn2)c1)C(N)=O (stereo in doubt) | 3 (≈ 5.2 µg/mL) | > 50 | > 50 | 44 | 56 | 7.3 | – | inactive | inactive | inactive | inactive | inactive
4 | NC[C@@H]1O[C@@H](O[C@H]2[C@H](O[C@H]3O[C@@H](Cn4cc(-c5cc(C(=O)O)cc(-c6cn(C[C@H]7O[C@@H](O[C@@H]8[C@@H](O)[C@H](N)C[C@H](N)[C@H]8O[C@@H]8O[C@@H](CN)[C@H](O)[C@@H](O)[C@@H]8N)[C@H](O)[C@@H]7O[C@H]7O[C@@H](CN)[C@@H](O)[C@H](O)[C@H]7N)nn6)c5)nn4)[C@H](O[C@H]4O[C@@H](CN)[C@@H](O)[C@H](O)[C@H]4N)[C@@H]3O)[C@@H](O)[C@H](N)C[C@@H]2N)[C@@H](N)[C@H](O)[C@H]1O (stereo in doubt) | 3 (≈ 4.35 µg/mL) | 13 (≈ 18.8 µg/mL) | 13 (≈ 18.8 µg/mL) | 51 | 50 | 5.6 | Active | inactive | inactive | inactive | inactive | inactive
5 | N=C(N)NCCC[C@H](NC(=O)CCCCCCCNC(=O)c1cc(-c2cn(C[C@@H]3O[C@H](O[C@H]4[C@H](O)[C@@H](N)C[C@@H](N)[C@@H]4O[C@H]4O[C@H](CN)[C@@H](O)[C@H](O)[C@H]4N)[C@@H](O)[C@H]3O[C@H]3O[C@@H](CN)[C@@H](O)[C@H](O)[C@H]3N)nn2)cc(-c2cn(C[C@H]3O[C@@H](O[C@@H]4[C@@H](O)[C@H](N)C[C@H](N)[C@H]4O[C@@H]4O[C@@H](CN)[C@H](O)[C@@H](O)[C@@H]4N)[C@H](O)[C@@H]3O[C@@H]3O[C@H](CN)[C@H](O)[C@@H](O)[C@@H]3N)nn2)c1)C(N)=O (stereo in doubt) | 3 (≈ 5.24 µg/mL) | 25 (≈ 43.6 µg/mL) | > 50 | 48 | 43 | 5.2 | – | inactive | inactive | inactive | inactive | inactive
6 | N=C(N)NCCC[C@H](NC(=O)CCNC(=O)c1cc(-c2cn(C[C@@H]3O[C@H](O[C@H]4[C@H](O)[C@@H](N)C[C@@H](N)[C@@H]4O[C@H]4O[C@H](CN)[C@@H](O)[C@H](O)[C@H]4N)[C@@H](O)[C@H]3O[C@H]3O[C@@H](CN)[C@@H](O)[C@H](O)[C@H]3N)nn2)cc(-c2cn(C[C@H]3O[C@@H](O[C@@H]4[C@@H](O)[C@H](N)C[C@H](N)[C@H]4O[C@@H]4O[C@@H](CN)[C@H](O)[C@@H](O)[C@@H]4N)[C@H](O)[C@@H]3O[C@@H]3O[C@H](CN)[C@H](O)[C@@H](O)[C@@H]3N)nn2)c1)C(N)=O (stereo in doubt) | 0.8 (≈ 1.34 µg/mL) | 50 (≈ 83.8 µg/mL) | 50 (≈ 83.8 µg/mL) | 70 | 58 | 4.7 | Active | inactive | inactive | inactive | inactive | inactive
7 | NCC1O[C@H](O[C@H]2[C@@H](O)[C@H](O[C@H]3[C@H](O)[C@@H](N)C[C@@H](N)[C@@H]3O[C@H]3O[C@H](CN)[C@@H](O)[C@H](O)[C@H]3N)O[C@@H]2CO)[C@H](N)[C@@H](O)[C@@H]1O (some centres not stated) | ≤ 0.1 | 0.2 (≈ 0.123 µg/mL) | 0.2 (≈ 0.123 µg/mL) | 87 | 76 | 5 | – | – | – | – | – | –
8 | N=C(N)NCCC[C@H](NC(=O)CCCCCCCCNC(=O)c1cc(-c2cn(C[C@@H]3O[C@H](O[C@H]4[C@H](O)[C@@H](N)C[C@@H](N)[C@@H]4O[C@H]4O[C@H](CN)[C@@H](O)[C@H](O)[C@H]4N)[C@@H](O)[C@H]3O[C@H]3O[C@@H](CN)[C@@H](O)[C@H](O)[C@H]3N)nn2)cc(-c2cn(C[C@H]3O[C@@H](O[C@@H]4[C@@H](O)[C@H](N)C[C@H](N)[C@H]4O[C@@H]4O[C@@H](CN)[C@H](O)[C@@H](O)[C@@H]4N)[C@H](O)[C@@H]3O[C@@H]3O[C@H](CN)[C@H](O)[C@@H](O)[C@@H]3N)nn2)c1)C(N)=O (stereo in doubt) | 3 (≈ 5.28 µg/mL) | 50 (≈ 88 µg/mL) | > 50 | 60 | 62 | 5.9 | – | inactive | inactive | inactive | inactive | inactive
